In ChEMBL document CHEMBL1146087, “1,4-Benzodiazepines as inhibitors of respiratory syncytial virus” (J Med Chem, 2006):

What was measured:
HEp-2 = assay: Cytotoxicity against Hep2 cell at 50 uM; format: functional, cell-based; settings: Homo sapiens
Summary of the method: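 Run alongside the whole-cell antiviral XTT assay, without virus, to measure compound toxicity to the cells. The read-out is XTT.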

[1] = tested on: Respiratory syncytial virus; assay: Antiviral activity against RSV RSS in Hep2 cells by whole cell XTT assay; format: functional, organism-based; settings: human respiratory syncytial virus, HEp-2
Summary of the method: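 Primary whole-cell assay with XTT read-out of infected cells. Parallel cultures without virus were run to measure compound cytotoxicity. IC50 values were derived.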

[2] = Volume of distribution in Sprague-Dawley rat at 2 mg/kg, iv; format: ADME, organism-based; parameters: dose 2 mg/kg, route intravenous; settings: in vivo, read-out: Vdss
[3] = Clearance in Sprague-Dawley rat at 2 mg/kg, iv; format: ADME, organism-based; parameters: dose 2 mg/kg, route intravenous; settings: in vivo
[4] = Cmax in Sprague-Dawley rat at 2 mg/kg, iv; format: ADME, organism-based; parameters: dose 2 mg/kg, route intravenous; settings: in vivo
[5] = Cmax in Sprague-Dawley rat at 2 mg/kg, po; format: ADME, organism-based; parameters: dose 2 mg/kg, route oral; settings: in vivo
[6] = Tmax in Sprague-Dawley rat at 2 mg/kg, iv; format: ADME, organism-based; parameters: dose 2 mg/kg, route intravenous; settings: in vivo
[7] = Oral bioavailability in Sprague-Dawley rat at 2 mg/kg, po; format: ADME, organism-based; settings: in vivo
[8] = Half life in Sprague-Dawley rat at 2 mg/kg, iv; format: ADME, organism-based; parameters: dose 2 mg/kg, route intravenous; settings: in vivo
[9] = Tmax in Sprague-Dawley rat at 2 mg/kg, po; format: ADME, organism-based; parameters: dose 2 mg/kg, route oral; settings: in vivo
[10] = Cmax in Sprague-Dawley rat at 20 mg/kg, po; format: ADME, organism-based; parameters: dose 20 mg/kg, route oral; settings: in vivo
[11] = Tmax in Sprague-Dawley rat at 20 mg/kg, po; format: ADME, organism-based; parameters: dose 20 mg/kg, route oral; settings: in vivo
[12] = Apparent oral clearance in Sprague-Dawley rat at 20 mg/kg, po; format: ADME, organism-based; parameters: dose 20 mg/kg, route oral; settings: in vivo
[13] = Half life in Sprague-Dawley rat at 20 mg/kg, po; format: ADME, organism-based; parameters: dose 20 mg/kg, route oral; settings: in vivo
Rattus norvegicus = assay: Volume of distribution in Sprague-Dawley rat at 20 mg/kg, po; format: ADME, organism-based; parameters: dose 20 mg/kg, route oral; settings: in vivo

## O=C(NC1N=C(c2ccccc2)c2ccccc2NC1=O)c1ccccc1CN1CCOCC1 (stereo unspecified)
HEp-2
  Activity: Not toxic
[1]
  IC50: 20.7 µM

## O=C(Nc1ccccc1F)NC1N=C(C2CCCCC2)c2ccccc2NC1=O (stereo unspecified)
HEp-2
  Activity: Not toxic
[1]
  IC50: > 50 µM

## CCCOc1ccccc1C(=O)NC1N=C(c2ccccc2)c2ccccc2NC1=O (stereo unspecified)
HEp-2
  Activity: Not toxic
[1]
  IC50: 40.2 µM

## COc1ccc(C(=O)NC2N=C(c3ccccc3)c3ccccc3NC2=O)cc1 (stereo unspecified)
HEp-2
  Activity: Not toxic
[1]
  IC50: 3.6 µM

## CN1C(=O)C(NC(=O)Nc2ccccc2F)N=C(c2ccccc2)c2ccccc21 (stereo unspecified)
HEp-2
  Activity: Not toxic
[1]
  IC50: > 50 µM

## CN1CCN(C(=O)NC2N=C(c3ccccc3)c3ccccc3NC2=O)CC1 (stereo unspecified)
HEp-2
  Activity: Not toxic
[1]
  IC50: 9.3 µM

## COc1ccccc1C(=O)NC1N=C(c2ccccc2)c2cc(Cl)ccc2NC1=O (stereo unspecified)
HEp-2
  Activity: Not toxic
[1]
  IC50: 6.1 µM

## CNc1ccccc1C(=O)NC1N=C(c2ccccc2)c2ccccc2NC1=O (stereo unspecified)
HEp-2
  Activity: Not toxic
[1]
  IC50: 9.6 µM

## O=C(NC1N=C(c2ccccc2)c2ccccc2NC1=O)C1CCCCC1 (stereo unspecified)
HEp-2
  Activity: Not toxic

## O=C1Nc2ccccc2C(c2ccccc2)=NC1NC(=O)N1CCOCC1 (stereo unspecified)
HEp-2
  Activity: Not toxic
[1]
  IC50: 9.7 µM

## O=C(Nc1ccccc1F)OC1N=C(c2ccccc2)c2ccccc2NC1=O (stereo unspecified)
HEp-2
  Activity: Not toxic
[1]
  IC50: 16.1 µM

## COc1ccccc1C(=O)NC1N=C(c2ccc(F)cc2)c2ccccc2NC1=O (stereo unspecified)
HEp-2
  Activity: Not toxic
[1]
  IC50: 16.5 µM

## O=C1Nc2ccccc2C(c2ccccc2)=NC1NC(=O)C1CCCO1 (stereo unspecified)
HEp-2
  Activity: Not toxic
[1]
  IC50: 17.4 µM

## COc1ccccc1C(=O)NC1N=C(c2ccc(C(F)(F)F)cc2)c2ccccc2NC1=O (stereo unspecified)
HEp-2
  Activity: Not toxic
[1]
  IC50: > 50 µM

## O=C1Nc2ccccc2C(c2ccccc2)=NC1N1CCOCC1 (stereo unspecified)
HEp-2
  Activity: Not toxic
[1]
  IC50: > 50 µM

## COc1cccc(C2=NC(NC(=O)c3ccccc3OC)C(=O)Nc3ccccc32)c1 (stereo unspecified)
HEp-2
  Activity: Not toxic
[1]
  IC50: > 50 µM

## O=C(NC1N=C(c2ccccc2F)c2cc(Cl)ccc2NC1=O)c1ccco1 (stereo unspecified)
HEp-2
  Activity: Not toxic
[1]
  IC50: 41.3 µM

## CN(C)c1ccccc1C(=O)NC1N=C(c2ccccc2)c2ccccc2NC1=O (stereo unspecified)
HEp-2
  Activity: Not toxic
[1]
  IC50: 4.8 µM

## O=C(NC1N=C(c2ccccc2)c2ccccc2NC1=O)c1ccc([N+](=O)[O-])cc1 (stereo unspecified)
HEp-2
  Activity: Not toxic
[1]
  IC50: 6.7 µM

## COc1ccccc1C(=O)NC1N=C(c2ccccc2)c2ccc(C)cc2NC1=O (stereo unspecified)
HEp-2
  Activity: Not toxic
[1]
  IC50: 19.2 µM

## O=C(NC1N=C(c2ccccc2)c2ccccc2NC1=O)c1cccc([N+](=O)[O-])c1 (stereo unspecified)
HEp-2
  Activity: Not toxic
[1]
  IC50: 7.4 µM

## COc1ccc(C(=O)NC2N=C(c3ccccc3)c3ccccc3NC2=O)c(OC)c1 (stereo unspecified)
HEp-2
  Activity: Not toxic
[1]
  IC50: 2.1 µM

## COc1ccccc1C(=O)NC1N=C(c2ccccc2)c2ccccc2NC1=O (stereo unspecified)
[2]
  Vd: 2.4 L/kg
[3]
  clearance: 71.2 mL/min/kg
[4]
  Cmax: 798 ng/mL
[5]
  Cmax: 19.3 ng/mL
[6]
  Tmax: 4.8 min
HEp-2
  Activity: Not toxic
[1]
  IC50: 2.3 µM
[7]
  bioavailability: 4%
[8]
  half-life: 24 min
[9]
  Tmax: 48 min

## O=C(NC1N=C(c2ccccc2)c2ccccc2NC1=O)c1ccccc1OC(F)(F)F (stereo unspecified)
HEp-2
  Activity: Not toxic
[1]
  IC50: 14.4 µM

## COc1ccc(F)cc1C(=O)NC1N=C(c2ccccc2)c2ccccc2NC1=O (stereo unspecified)
HEp-2
  Activity: Not toxic
[10]
  Cmax: 10.3 ng/mL
[1]
  IC50: 1.5 µM
[11]
  Tmax: 200 min
[12]
  CL/F: 981 mL/min/kg

## COc1ccc(CNC2N=C(c3ccccc3)c3ccccc3NC2=O)cc1 (stereo unspecified)
HEp-2
  Activity: Not toxic

## CCN(CC)C(=O)NC1N=C(c2ccccc2)c2ccccc2NC1=O (stereo unspecified)
HEp-2
  Activity: Not toxic
[1]
  IC50: 20.7 µM

## COc1cc(S(C)(=O)=O)ccc1C(=O)NC1N=C(c2ccccc2)c2ccccc2NC1=O (stereo unspecified)
HEp-2
  Activity: Not toxic
[1]
  IC50: 2 µM

## COc1ccccc1CNC1N=C(c2ccccc2)c2ccccc2NC1=O (stereo unspecified)
HEp-2
  Activity: Not toxic
[1]
  IC50: 27.3 µM

## CC(C)(C)C(=O)NC1N=C(c2ccccc2)c2ccccc2NC1=O (stereo unspecified)
HEp-2
  Activity: Not toxic
[1]
  IC50: 16.7 µM

## COc1ccccc1C(=O)NC1N=C(c2cccc(C(F)(F)F)c2)c2ccccc2NC1=O (stereo unspecified)
HEp-2
  Activity: Not toxic
[1]
  IC50: 16.7 µM

## O=C(NC1N=C(c2ccccc2)c2ccccc2NC1=O)c1ccccc1C1CCCCC1 (stereo unspecified)
HEp-2
  Activity: Not toxic
[1]
  IC50: > 50 µM

## COc1cc([N+](=O)[O-])ccc1C(=O)N(C)C1N=C(c2ccccc2)c2ccccc2NC1=O (stereo unspecified)
HEp-2
  Activity: Not toxic
[1]
  IC50: 25.1 µM

## O=C(NC1N=C(c2ccccc2)c2ccccc2NC1=O)c1ccc(N2CCOCC2)cc1Cl (stereo unspecified)
HEp-2
  Activity: Not toxic
[1]
  IC50: 3.4 µM

## COc1cccc(C(=O)NC2N=C(c3ccccc3)c3ccccc3NC2=O)c1 (stereo unspecified)
HEp-2
  Activity: Not toxic
[1]
  IC50: 6.6 µM

## CC(C)C(=O)NC1N=C(c2ccccc2)c2ccccc2NC1=O (stereo unspecified)
HEp-2
  Activity: Not toxic
[1]
  IC50: 9.5 µM

## COc1ccccc1C(=O)NC1N=C(c2ccccc2F)c2cc(Cl)ccc2NC1=O (stereo unspecified)
HEp-2
  Activity: Not toxic
[1]
  IC50: 26.2 µM

## COc1cc2c(cc1OC)C(c1ccccc1)=NC(NC(=O)c1ccccc1OC)C(=O)N2 (stereo unspecified)
HEp-2
  Activity: Not toxic
[1]
  IC50: > 50 µM

## COc1cc([N+](=O)[O-])ccc1C(=O)NC1N=C(c2ccccc2)c2ccccc2N(C)C1=O (stereo unspecified)
HEp-2
  Activity: Not toxic
[1]
  IC50: > 50 µM

## O=C(NC1N=C(c2ccccc2)c2ccccc2NC1=O)c1ccccc1 (stereo unspecified)
HEp-2
  Activity: Not toxic
[1]
  IC50: 5.5 µM

## O=C(NC1N=C(c2ccccc2)c2ccccc2NC1=O)c1cccc(C(F)(F)F)c1 (stereo unspecified)
HEp-2
  Activity: Not toxic
[1]
  IC50: 7.5 µM

## CCN(CC)C1N=C(c2ccccc2)c2ccccc2NC1=O (stereo unspecified)
HEp-2
  Activity: Not toxic
[1]
  IC50: > 50 µM

## CCOc1ccccc1C(=O)NC1N=C(c2ccccc2)c2ccccc2NC1=O (stereo unspecified)
HEp-2
  Activity: Not toxic
[1]
  IC50: 3.6 µM

## O=C(NC1N=C(c2cccc(Cl)c2)c2ccccc2NC1=O)c1ccco1 (stereo unspecified)
HEp-2
  Activity: Not toxic
[1]
  IC50: 6.9 µM

## O=C(NC1N=C(c2ccccc2)c2ccccc2NC1=O)c1cccs1 (stereo unspecified)
HEp-2
  Activity: Not toxic
[1]
  IC50: 5.6 µM

## Cc1cc(C(=O)NC2N=C(c3ccccc3)c3ccccc3NC2=O)oc1C (stereo unspecified)
HEp-2
  Activity: Not toxic
[1]
  IC50: 2.8 µM

## O=C(NC1N=C(c2ccccc2)c2ccccc2NC1=O)c1ccco1 (stereo unspecified)
HEp-2
  Activity: Not toxic
[1]
  IC50: 3.2 µM

## O=C(NC1N=C(c2ccccc2)c2ccc(Cl)cc2NC1=O)c1cccs1 (stereo unspecified)
HEp-2
  Activity: Not toxic
[1]
  IC50: 26.7 µM

## COc1ccc(C(=O)NC2N=C(C)c3ccccc3NC2=O)cc1 (stereo unspecified)
HEp-2
  Activity: Not toxic
[1]
  IC50: > 50 µM

## COc1ccc2c(c1)C(c1ccccc1)=NC(NC(=O)c1ccccc1OC)C(=O)N2 (stereo unspecified)
HEp-2
  Activity: Not toxic
[1]
  IC50: > 50 µM

## O=C(NC1N=C(c2ccc(C(F)(F)F)cc2)c2ccccc2NC1=O)c1ccco1 (stereo unspecified)
HEp-2
  Activity: Not toxic
[1]
  IC50: > 50 µM

## COc1cc(Cl)ccc1C(=O)NC1N=C(c2ccccc2)c2ccccc2NC1=O (stereo unspecified)
[13]
  half-life: 162 min
HEp-2
  Activity: Not toxic
[10]
  Cmax: 273 ng/mL
[1]
  IC50: 5.9 µM
[11]
  Tmax: 60 min
[12]
  CL/F: 288 mL/min/kg
Rattus norvegicus
  Vdss: 98.3 L/kg

## O=C(NC1N=C(c2ccccc2)c2ccccc2NC1=O)c1cccc(OC(F)(F)F)c1 (stereo unspecified)
HEp-2
  Activity: Not toxic
[1]
  IC50: 14.6 µM

## COc1ccc(C2=NC(NC(=O)c3ccccc3OC)C(=O)Nc3ccccc32)cc1 (stereo unspecified)
HEp-2
  Activity: Not toxic
[1]
  IC50: > 50 µM

## O=C(NC1N=C(c2cccc(C(F)(F)F)c2)c2ccccc2NC1=O)c1ccco1 (stereo unspecified)
HEp-2
  Activity: Not toxic
[1]
  IC50: 18.8 µM

## O=C(NC1N=C(C2CCCCC2)c2ccccc2NC1=O)c1ccco1 (stereo unspecified)
HEp-2
  Activity: Not toxic
[1]
  IC50: > 50 µM
